Holding throughout (type): functional
One assay has as its system MOLT-4. In words: Antiproliferative activity against human MOLT4 cells after 48 hrs by SRB assay. The note with it: MOLT-4, 48 h. The essentials: (§1)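 NCI 60-cell-line human tumour panel, secondary five-dose screen. Compounds tested at 100, 10, 1.0, 0.1 and 0.01 µM with 48 h continuous exposure. Cell growth was estimated by sulforhodamine B protein staining. GI50 is the concentration giving a 50% reduction in net protein increase relative to untreated control cells over the incubation. TGI and LC50 were also derived.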
In general terms: Sulforhodamine B stains cellular protein and so reports cell mass.

Another assay concerns HL-60. Put plainly: Antiproliferative activity against human HL-60(TB) cells after 48 hrs by SRB assay. To be noted: HL-60, 48 h. The essentials:
as §1

A further assay relates to SF-268. In words: Antiproliferative activity against human SF268 cells after 48 hrs by SRB assay. To be noted: SF-268, 48 h. In a few lines: as §1
The next assay concerns NCI-H460. In words: Antiproliferative activity against human NCI-H460 cells after 48 hrs by SRB assay. To be noted: NCI-H460, 48 h. In a few lines:
as §1

The test system of the next assay is SK-MEL-28. In words: Antiproliferative activity against human SK-MEL-28 cells after 48 hrs by SRB assay. To be noted: SK-MEL-28, 48 h, read-out: LC50 (the source's name). The essentials:
as §1

Another assay has as its system LOX IMVI. Put plainly: Antiproliferative activity against human LOXIMVI cells after 48 hrs by SRB assay. In a few lines:
as §1

In the next assay the test system is K562. In words: Antiproliferative activity against human K562 cells after 48 hrs by SRB assay. To be noted: K562, 48 h. In a few lines:
as §1

The test system of a further assay is CCRF-CEM. In words: Antiproliferative activity against human CCRF-CEM cells after 48 hrs by SRB assay. To be noted: read-out: LC50 (the source's name). In a few lines: as §1
The test system of a further assay is HCC 2998. In words: Antiproliferative activity against human HCC2998 cells after 48 hrs by SRB assay. The note with it: HCC 2998, 48 h; for CC50: read-out: LC50 (the source's name). In a few lines:
as §1

For the next assay, the system named is HOP-62. Put plainly: Antiproliferative activity against human HOP62 cells after 48 hrs by SRB assay. To be noted: HOP-62, 48 h. The essentials:
as §1

The test system of another assay is NCI-H226. Put plainly: Antiproliferative activity against human NCI-H226 cells after 48 hrs by SRB assay. The note with it: NCI-H226, 48 h; for CC50: read-out: LC50 (the source's name). The essentials:
as §1

Another assay concerns DU-145. Put plainly: Antiproliferative activity against human DU145 cells after 48 hrs by SRB assay. To be noted: DU-145, 48 h, read-out: LC50 (the source's name). In a few lines: as §1
A further assay deals with MDA-MB-468. Put plainly: Antiproliferative activity against human MDA-MB-468 cells after 48 hrs by SRB assay. The note with it: MDA-MB-468, 48 h; for CC50: read-out: LC50 (the source's name). In a few lines: as §1
Another assay has as its system 786-0. In words: Antiproliferative activity against human 786-0 cells after 48 hrs by SRB assay. The note with it: 786-0, 48 h. In a few lines: as §1
The next assay deals with A549. In words: Antiproliferative activity against human A549 cells after 48 hrs by SRB assay. The note with it: A549, 48 h, read-out: LC50 (the source's name). In a few lines: as §1
A further assay relates to BT-549. In words: Antiproliferative activity against human BT549 cells after 48 hrs by SRB assay. The note with it: BT-549, 48 h; for CC50: read-out: LC50 (the source's name). In a few lines: as §1
The next assay has as its system OVCAR-3. Put plainly: Antiproliferative activity against human OVCAR-3 cells after 48 hrs by SRB assay. The note with it: OVCAR-3, 48 h. The essentials: as §1
In another assay the test system is SW-620. In words: Antiproliferative activity against human SW620 cells after 48 hrs by SRB assay. The note with it: SW-620, 48 h. The essentials:
as §1

The test system of a further assay is OVCAR-4. Put plainly: Antiproliferative activity against human OVCAR4 cells after 48 hrs by SRB assay. To be noted: OVCAR-4, 48 h, read-out: LC50 (the source's name). The essentials: as §1
A further assay deals with Hs-578T. Put plainly: Antiproliferative activity against human Hs 578T cells after 48 hrs by SRB assay. To be noted: read-out: LC50 (the source's name). In a few lines: as §1
Another assay relates to PC-3. In words: Antiproliferative activity against human PC3 cells after 48 hrs by SRB assay. The note with it: PC-3, 48 h. The essentials: as §1
Where [1] appears, read: read-out: LC50 (the source's name).

We go through two compounds from ChEMBL document CHEMBL1177688, “Synthesis of novel pyrazolic analogues of chalcones and their 3-aryl-4-(3-aryl-4,5-dihydro-1H-pyrazol-5-yl)-1-phenyl-1H-pyrazole derivatives as potential antitumor agents” (2010).

The GI50 is the concentration that inhibits growth by half. As a reminder, the LC50 is the concentration lethal to half of the exposed cells or organisms. Turning to `O=C(/C=C/c1cn(-c2ccccc2)nc1-c1ccc([N+](=O)[O-])cc1)c1ccc(Cl)cc1`, the GI50 with MOLT-4 is 0.87 µM; with HL-60, above 100 µM; with SF-268, 3.12 µM; in the assay on K562 it was 0.09 µM; with HCC 2998, above 100 µM; in the assay on HOP-62 it was 26 µM. Besides, the GI50 was 3.77 µM in the assay with NCI-H226; 2.91 µM in the assay on MDA-MB-468; 3.94 µM with 786-0; 2.25 µM in the assay on BT-549; 1.96 µM with OVCAR-3. The CC50 in the assay with MOLT-4 (setting [1]), in the assay on HL-60 (setting [1]), in the assay with NCI-H460 (setting [1]), in the assay with SK-MEL-28, in the assay with LOX IMVI (setting [1]) and with K562 (setting [1]) was above 100 µM in each case. Besides, the CC50 in the assay on CCRF-CEM, with HCC 2998, in the assay on HOP-62 (setting [1]), in the assay with NCI-H226, in the assay with DU-145 and in the assay with MDA-MB-468 was above 100 µM in each case. For the same compound, the CC50 with 786-0 (setting [1]), with A549, with BT-549 and in the assay on OVCAR-3 (setting [1]) was above 100 µM each time. The compound further returned an LC50 in the assay with SF-268 above 100 µM.

Consider `COc1ccc(C2=NN(C(C)=O)C(c3cn(-c4ccccc4)nc3-c3ccc(Cl)cc3)C2)cc1` (stereo unspecified), for which the GI50 in the assay with SF-268 amounted to 4.55 µM; in the assay with NCI-H460 it was 1.98 µM; in the assay on LOX IMVI, 1.66 µM; in the assay on SW-620 it was 3.48 µM; in the assay on HCC 2998, 2.21 µM; with PC-3, 2.35 µM. Moreover, the LC50 in the assay with SF-268 is above 100 µM. Also, the CC50 in the assay on SK-MEL-28, in the assay with SW-620 (setting [1]), in the assay with OVCAR-4, in the assay with HCC 2998, in the assay on Hs-578T and in the assay with NCI-H226 was above 100 µM in each case. For the same compound, the CC50 in the assay with DU-145, with MDA-MB-468, in the assay with PC-3 (setting [1]), with A549 and in the assay on BT-549 was above 100 µM in each case.
